Experimental data collected from several papers.
Lines come from different studies, so protocols differ. Converted amounts (≈) assume the structure as drawn.

Structure (SMILES)	target or system	test	test system	setting	measurement	result
N.N.[Cl][Pt][Cl]	Daudi	cell growth or viability, ATP luminescence		72 h	IC50	0.86 µM
O=C1CCP(=[Se])(c2ccccc2)CC1	HaCaT	cell growth or viability, MTT		72 h	IC50	> 100 µM
COc1cnc(OC)n2nc(NS(=O)(=O)c3c(OCC(F)F)cccc3C(F)(F)F)nc12	HaCaT	cell growth or viability, CCK-8		50 µM, 72 h	inhibition	0.69%
C#Cc1ccc(C=NNC(=O)c2ccc(COCC)cc2)c(O)c1	Cryptococcus neoformans	microbial growth, broth dilution		pH 7.4	MIC80	0.015 µg/mL (≈ 0.0465 µM)
S=P1(C2CCCCC2)CCCCC1	HaCaT	cell growth or viability, MTT		72 h	IC50	> 100 µM
CC[C@H](C)C[C@H](C)CCCCCCCCC(=O)N[C@H]1C[C@@H](O)[C@@H](NCCN)NC(=O)[C@@H]2[C@@H](O)CCN2C(=O)[C@H]([C@H](O)CCN)NC(=O)[C@H]([C@H](O)[C@@H](O)c2ccc(O)cc2)NC(=O)[C@@H]2C[C@@H](O)CN2C(=O)[C@H]([C@@H](C)O)NC1=O	Nakaseomyces glabratus	microbial growth, broth dilution	ATCC15126	48 h	MIC	0.25 µg/mL (≈ 0.229 µM)
O=C1CCc2cc(-c3cccc(OC(=O)[C@H]4[C@H](c5ccccc5)[C@@H](C(=O)O)[C@H]4c4ccccc4)c3)ccc2N1	WI-38	cell growth or viability, MTT			IC50	77 µM
C#Cc1ccc(C=NNC(=O)c2ccc(Br)c(O)c2)c(O)c1	Cryptococcus neoformans	microbial growth, broth dilution		pH 7.4	MIC80	1 µg/mL (≈ 2.78 µM)
CC(=O)O[C@H]1C(=O)[C@@]2(C)[C@H]([C@H](OC(=O)c3ccccc3)[C@]3(O)C[C@H](OC(=O)[C@H](O)[C@@H](NC(=O)c4ccccc4)c4ccccc4)C(C)=C1C3(C)C)[C@]1(OC(C)=O)CO[C@@H]1C[C@@H]2O	HaCaT	cell growth or viability, CCK-8		12.5 µM, 72 h	inhibition	> 90%
C#Cc1ccc(C=NNC(=O)c2ccc(Br)cc2)c(O)c1	Cryptococcus neoformans	microbial growth, broth dilution		pH 7.4	MIC80	0.03 µg/mL (≈ 0.0874 µM)
CC[C@H](C)[C@@H]([C@@H](CC(=O)N1CCC[C@H]1[C@H](OC)[C@@H](C)C(=O)N[C@H](C)[C@@H](O)c1ccccc1)OC)N(C)C(=O)[C@@H](NC(=O)[C@@H](NC)C(C)C)C(C)C	Daudi	cell growth or viability, CCK-8			IC50	0.00185 µM
O=C1CCP(=S)(c2ccccc2)CC1	HaCaT	cell growth or viability, MTT		72 h	IC50	14.2 µM
C#Cc1ccc(C=NNC(=O)c2ccc(COCCC)cc2)c(O)c1	Cryptococcus neoformans	microbial growth, broth dilution		pH 7.4	MIC80	0.015 µg/mL (≈ 0.0446 µM)
